Assay results as given in ChEMBL document CHEMBL5247575 (J Med Chem, 2018).

System: Acinetobacter baumannii
Assay: Synergistic antibacterial activity against Acinetobacter baumannii PR440 producing OXA-23/24/40 assessed as cefepime MIC at 4 ug/ml by broth microdilution method
Assay type: functional
Conditions: dose 4 µg/ml

| Compound | MIC [µg/mL] |
| --- | --- |
| O=C(NNC(=O)[C@@H]1CC[C@@H]2CN1C(=O)N2OS(=O)(=O)O)[C@@H]1CCCNC1 [ZIDEBACTAM] | 16 |

System: Pseudomonas aeruginosa
Assay: Synergistic antibacterial activity against Pseudomonas aeruginosa CL232 assessed as meropenem MIC at 8 ug/ml by broth microdilution method
Assay type: functional
Conditions: dose 8 µg/ml

| Compound | MIC [µg/mL] |
| --- | --- |
| O=C(NNC(=O)[C@@H]1CC[C@@H]2CN1C(=O)N2OS(=O)(=O)O)[C@@H]1CCCNC1 [ZIDEBACTAM] | > 16 |

System: Acinetobacter baumannii
Assay: Synergistic antibacterial activity against Acinetobacter baumannii PR319 producing OXA-23/24/40 assessed as cefepime MIC at 4 ug/ml by broth microdilution method
Assay type: functional
Conditions: dose 4 µg/ml

| Compound | MIC [µg/mL] |
| --- | --- |
| O=C(NNC(=O)[C@@H]1CC[C@@H]2CN1C(=O)N2OS(=O)(=O)O)[C@@H]1CCCNC1 [ZIDEBACTAM] | > 16 |

System: Klebsiella pneumoniae
Assay: Synergistic antibacterial activity against Klebsiella pneumoniae 1315/2198 producing KPC-3 assessed as cefepime MIC at 4 ug/ml by broth microdilution method
Assay type: functional
Conditions: dose 4 µg/ml
Procedure, shortened: (§1)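 Broth microdilution per CLSI guidelines, using custom frozen panels. […] Each partner drug was also tested alone. MICs were run in triplicate and the modal value is reported.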

| Compound | MIC [µg/mL] |
| --- | --- |
| O=C(NNC(=O)[C@@H]1CC[C@@H]2CN1C(=O)N2OS(=O)(=O)O)[C@@H]1CCCNC1 [ZIDEBACTAM] | ≤ 0.12 |

System: Acinetobacter baumannii
Assay: Synergistic antibacterial activity against ADC deleted Acinetobacter baumannii transfected with pWH1266 OXA-23 assessed as cefepime MIC at 4 ug/ml by broth microdilution method
Assay type: functional
Conditions: dose 4 µg/ml

| Compound | MIC [µg/mL] |
| --- | --- |
| O=C(NNC(=O)[C@@H]1CC[C@@H]2CN1C(=O)N2OS(=O)(=O)O)[C@@H]1CCCNC1 [ZIDEBACTAM] | 16 |

System: Klebsiella pneumoniae
Assay: Synergistic antibacterial activity against Klebsiella pneumoniae 935/1884 producing KPC-3 assessed as meropenem MIC at 4 ug/ml by broth microdilution method
Assay type: functional
Conditions: dose 4 µg/ml

| Compound | MIC [µg/mL] |
| --- | --- |
| O=C(NNC(=O)[C@@H]1CC[C@@H]2CN1C(=O)N2OS(=O)(=O)O)[C@@H]1CCCNC1 [ZIDEBACTAM] | ≤ 0.12 |

System: Klebsiella pneumoniae
Assay: Synergistic antibacterial activity against Klebsiella pneumoniae 972/1910 producing KPC-3 assessed as cefepime MIC at 8 ug/ml by broth microdilution method
Assay type: functional
Conditions: dose 8 µg/ml

| Compound | MIC [µg/mL] |
| --- | --- |
| O=C(NNC(=O)[C@@H]1CC[C@@H]2CN1C(=O)N2OS(=O)(=O)O)[C@@H]1CCCNC1 [ZIDEBACTAM] | ≤ 0.12 |

System: Acinetobacter baumannii
Assay: Synergistic antibacterial activity against Acinetobacter baumannii PR381 producing OXA-24/40 assessed as cefepime MIC at 4 ug/ml by broth microdilution method
Assay type: functional
Conditions: dose 4 µg/ml

| Compound | MIC [µg/mL] |
| --- | --- |
| O=C(NNC(=O)[C@@H]1CC[C@@H]2CN1C(=O)N2OS(=O)(=O)O)[C@@H]1CCCNC1 [ZIDEBACTAM] | 16 |

System: Klebsiella pneumoniae
Assay: Synergistic antibacterial activity against Klebsiella pneumoniae 761/1723 producing KPC-3 assessed as meropenem MIC at 8 ug/ml by broth microdilution method
Assay type: functional
Conditions: dose 8 µg/ml

| Compound | MIC [µg/mL] |
| --- | --- |
| O=C(NNC(=O)[C@@H]1CC[C@@H]2CN1C(=O)N2OS(=O)(=O)O)[C@@H]1CCCNC1 [ZIDEBACTAM] | ≤ 0.12 |

System: Klebsiella pneumoniae
Assay: Synergistic antibacterial activity against Klebsiella pneumoniae 776/1742 producing KPC-2 assessed as meropenem MIC at 8 ug/ml by broth microdilution method
Assay type: functional
Conditions: dose 8 µg/ml

| Compound | MIC [µg/mL] |
| --- | --- |
| O=C(NNC(=O)[C@@H]1CC[C@@H]2CN1C(=O)N2OS(=O)(=O)O)[C@@H]1CCCNC1 [ZIDEBACTAM] | ≤ 0.12 |

System: Klebsiella pneumoniae
Assay: Synergistic antibacterial activity against Klebsiella pneumoniae 440/1360 producing KPC-2 assessed as cefepime MIC at 8 ug/ml by broth microdilution method
Assay type: functional
Conditions: dose 8 µg/ml
Procedure, shortened: as §1

| Compound | MIC [µg/mL] |
| --- | --- |
| O=C(NNC(=O)[C@@H]1CC[C@@H]2CN1C(=O)N2OS(=O)(=O)O)[C@@H]1CCCNC1 [ZIDEBACTAM] | ≤ 0.12 |

System: Pseudomonas aeruginosa
Assay: Synergistic antibacterial activity against Pseudomonas aeruginosa 715 assessed as meropenem MIC at 8 ug/ml by broth microdilution method
Assay type: functional
Conditions: dose 8 µg/ml

| Compound | MIC [µg/mL] |
| --- | --- |
| O=C(NNC(=O)[C@@H]1CC[C@@H]2CN1C(=O)N2OS(=O)(=O)O)[C@@H]1CCCNC1 [ZIDEBACTAM] | 8 |

System: Escherichia coli
Assay: Synergistic antibacterial activity against Escherichia coli DH10B transfected with pBC SK (-) PDC-3 assessed as cefepime MIC at 4 ug/ml by broth microdilution method
Assay type: functional
Conditions: dose 4 µg/ml
Procedure, shortened: as §1

| Compound | MIC [µg/mL] |
| --- | --- |
| O=C(NNC(=O)[C@@H]1CC[C@@H]2CN1C(=O)N2OS(=O)(=O)O)[C@@H]1CCCNC1 [ZIDEBACTAM] | ≤ 0.12 |

System: Klebsiella pneumoniae
Assay: Synergistic antibacterial activity against Klebsiella pneumoniae 11978 producing OXA-48 assessed as cefepime MIC at 4 ug/ml by broth microdilution method
Assay type: functional
Conditions: dose 4 µg/ml
Procedure, shortened: as §1

| Compound | MIC [µg/mL] |
| --- | --- |
| O=C(NNC(=O)[C@@H]1CC[C@@H]2CN1C(=O)N2OS(=O)(=O)O)[C@@H]1CCCNC1 [ZIDEBACTAM] | ≤ 0.12 |

System: Klebsiella pneumoniae
Assay: Synergistic antibacterial activity against Klebsiella pneumoniae 761/1723 producing KPC-3 assessed as cefepime MIC at 8 ug/ml by broth microdilution method
Assay type: functional
Conditions: dose 8 µg/ml
Procedure, shortened: as §1

| Compound | MIC [µg/mL] |
| --- | --- |
| O=C(NNC(=O)[C@@H]1CC[C@@H]2CN1C(=O)N2OS(=O)(=O)O)[C@@H]1CCCNC1 [ZIDEBACTAM] | ≤ 0.12 |

System: Pseudomonas aeruginosa
Assay: Synergistic antibacterial activity against Pseudomonas aeruginosa 839 assessed as meropenem MIC at 4 ug/ml by broth microdilution method
Assay type: functional
Conditions: dose 4 µg/ml

| Compound | MIC [µg/mL] |
| --- | --- |
| O=C(NNC(=O)[C@@H]1CC[C@@H]2CN1C(=O)N2OS(=O)(=O)O)[C@@H]1CCCNC1 [ZIDEBACTAM] | 0.5 |

System: Acinetobacter baumannii
Assay: Synergistic antibacterial activity against Acinetobacter baumannii PR319 producing OXA-23/24/40 assessed as cefepime MIC at 8 ug/ml by broth microdilution method
Assay type: functional
Conditions: dose 8 µg/ml

| Compound | MIC [µg/mL] |
| --- | --- |
| O=C(NNC(=O)[C@@H]1CC[C@@H]2CN1C(=O)N2OS(=O)(=O)O)[C@@H]1CCCNC1 [ZIDEBACTAM] | > 16 |

System: Bacteria
Assay: Inhibition of bacteria ADC-7 assessed as half life using nitrocefin as substrate
Conditions: not given

| Compound | T1/2 [min] |
| --- | --- |
| O=C(NNC(=O)[C@@H]1CC[C@@H]2CN1C(=O)N2OS(=O)(=O)O)[C@@H]1CCCNC1 [ZIDEBACTAM] | 11 |

System: Acinetobacter baumannii
Assay: Synergistic antibacterial activity against Acinetobacter baumannii PR408 producing OXA-24/40 assessed as cefepime MIC at 8 ug/ml by broth microdilution method
Assay type: functional
Conditions: dose 8 µg/ml

| Compound | MIC [µg/mL] |
| --- | --- |
| O=C(NNC(=O)[C@@H]1CC[C@@H]2CN1C(=O)N2OS(=O)(=O)O)[C@@H]1CCCNC1 [ZIDEBACTAM] | 16 |
